Key:
[1] = test system: Pseudomonas aeruginosa; test: Antimicrobial activity against Pseudomonas aeruginosa ATCC 27853 infected in neutropenic Swiss mouse thigh infection model assessed as reduction in bacterial burden relative to control; type: functional, organism-based; conditions: Thigh muscle
Procedure, shortened: (§1)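 Neutropenic thigh-infected Swiss mice; colistin (sulfate) s.c. started 2 h after inoculation, 5–40 mg/kg per dose every 3, 6, 8, 12 or 24 h (5–160 mg/kg/day), two mice per regimen. Killed 24 h after treatment start; each thigh homogenized and plated on nutrient agar; log10 CFU/thigh, lower count limit 100 CFU; change versus 2 h burden.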

[2] = test system: Pseudomonas aeruginosa; test: Antimicrobial activity against Pseudomonas aeruginosa PAO1 infected in neutropenic Swiss mouse thigh infection model assessed as reduction in bacterial burden relative to control; type: functional, organism-based; conditions: Thigh muscle; procedure, shortened: as §1
[3] = test system: Pseudomonas aeruginosa; test: Antimicrobial activity against Pseudomonas aeruginosa isolate 19056 infected in neutropenic Swiss mouse thigh infection model assessed as reduction in bacterial burden relative to control; type: functional, organism-based; conditions: Thigh muscle; procedure, shortened: as §1
[4] = test system: Pseudomonas aeruginosa; test: Antimicrobial activity against Pseudomonas aeruginosa ATCC 27853 infected in neutropenic Swiss mouse lung infection model assessed as reduction in bacterial burden relative to control; type: functional, organism-based
Procedure, shortened: (§2)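 Neutropenic lung-infected Swiss mice; colistin (sulfate) s.c. from 2 h post-inoculation, 5–40 mg/kg per dose every 6, 8, 12 or 24 h. Killed 24 h after treatment start; lungs homogenized in saline and plated; log10 CFU/lung (limit 220 CFU); change versus 2 h burden.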

[5] = test system: Pseudomonas aeruginosa; test: Antimicrobial activity against Pseudomonas aeruginosa PAO1 infected in neutropenic Swiss mouse lung infection model assessed as reduction in bacterial burden relative to control; type: functional, organism-based; procedure, shortened: as §2
[6] = test system: Pseudomonas aeruginosa; test: Antimicrobial activity against Pseudomonas aeruginosa isolate 19056 infected in neutropenic Swiss mouse lung infection model assessed as reduction in bacterial burden relative to control; type: functional, organism-based; procedure, shortened: as §2
[7] = fAUC/MIC in Pseudomonas aeruginosa ATCC 27853 infected Swiss mouse thigh infection model assessed as induction of static antimicrobial effect after 24 hrs; type: functional
Procedure, shortened: (§3)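 Unbound single-dose profiles superimposed to give 24-h fAUC (trapezoidal) per regimen, divided by MIC; log10 CFU per thigh or lung at 24 h fitted to inhibitory sigmoid Emax model by nonlinear least squares; fAUC/MIC for stasis (24-h count equal to treatment-start count) and 1-, 2-, 3-log10 kill derived from fitted parameters.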

[8] = fAUC/MIC in Pseudomonas aeruginosa ATCC 27853 infected Swiss mouse thigh infection model assessed as 1-log10 kill after 24 hrs; type: functional; procedure, shortened: as §3
[9] = fAUC/MIC in Pseudomonas aeruginosa ATCC 27853 infected Swiss mouse thigh infection model assessed as 2-log10 kill after 24 hrs; type: functional; procedure, shortened: as §3
[10] = fAUC/MIC in Pseudomonas aeruginosa ATCC 27853 infected Swiss mouse thigh infection model assessed as 3-log10 kill after 24 hrs; type: functional; procedure, shortened: as §3
[11] = fAUC/MIC in Pseudomonas aeruginosa PAO1 infected Swiss mouse thigh infection model assessed as induction of static antimicrobial effect after 24 hrs; type: functional
[12] = fAUC/MIC in Pseudomonas aeruginosa PAO1 infected Swiss mouse thigh infection model assessed as 1-log10 kill after 24 hrs; type: functional; procedure, shortened: as §3
[13] = fAUC/MIC in Pseudomonas aeruginosa PAO1 infected Swiss mouse thigh infection model assessed as 2-log10 kill after 24 hrs; type: functional
[14] = fAUC/MIC in Pseudomonas aeruginosa PAO1 infected Swiss mouse thigh infection model assessed as 3-log10 kill after 24 hrs; type: functional
[15] = fAUC/MIC in Pseudomonas aeruginosa isolate 19056 infected Swiss mouse thigh infection model assessed as induction of static antimicrobial effect after 24 hrs; type: functional
[16] = fAUC/MIC in Pseudomonas aeruginosa isolate 19056 infected Swiss mouse thigh infection model after assessed as 1-log10 kill 24 hrs; type: functional
[17] = fAUC/MIC in Pseudomonas aeruginosa isolate 19056 infected Swiss mouse thigh infection model after assessed as 2-log10 kill after 24 hrs; type: functional
[18] = fAUC/MIC in Pseudomonas aeruginosa isolate 19056 infected Swiss mouse thigh infection model after assessed as 3-log10 kill after 24 hrs; type: functional
[19] = fAUC/MIC in Pseudomonas aeruginosa ATCC 27853 infected Swiss mouse lung infection model assessed as induction of static antimicrobial effect after 24 hrs; type: functional; procedure, shortened: as §3
[20] = fAUC/MIC in Pseudomonas aeruginosa ATCC 27853 infected Swiss mouse lung infection model assessed as 1-log10 kill after 24 hrs; type: functional; procedure, shortened: as §3
[21] = fAUC/MIC in Pseudomonas aeruginosa ATCC 27853 infected Swiss mouse lung infection model assessed as 2-log10 kill after 24 hrs; type: functional; procedure, shortened: as §3
[22] = fAUC/MIC in Pseudomonas aeruginosa ATCC 27853 infected Swiss mouse lung infection model assessed as 3-log10 kill after 24 hrs; type: functional; procedure, shortened: as §3
[23] = fAUC/MIC in Pseudomonas aeruginosa PAO1 infected Swiss mouse lung infection model assessed as induction of static antimicrobial effect after 24 hrs; type: functional; procedure, shortened: as §3
[24] = fAUC/MIC in Pseudomonas aeruginosa PAO1 infected Swiss mouse lung infection model assessed as 1-log10 kill after 24 hrs; type: functional; procedure, shortened: as §3
[25] = fAUC/MIC in Pseudomonas aeruginosa PAO1 infected Swiss mouse lung infection model assessed as 2-log10 kill after 24 hrs; type: functional; procedure, shortened: as §3
[26] = fAUC/MIC in Pseudomonas aeruginosa PAO1 infected Swiss mouse lung infection model assessed as 3-log10 kill after 24 hrs; type: functional; procedure, shortened: as §3
[27] = fAUC/MIC in Pseudomonas aeruginosa isolate 19056 infected Swiss mouse lung infection model assessed as induction of static antimicrobial effect after 24 hrs; type: functional
[28] = fAUC/MIC in Pseudomonas aeruginosa isolate 19056 infected Swiss mouse lung infection model assessed as 1-log10 kill after 24 hrs; type: functional
[29] = fAUC/MIC in Pseudomonas aeruginosa isolate 19056 infected Swiss mouse lung infection model assessed as 2-log10 kill after 24 hrs; type: functional
[30] = fAUC/MIC in Pseudomonas aeruginosa isolate 19056 infected Swiss mouse lung infection model assessed as 3-log10 kill after 24 hrs; type: functional
[31] = test system: Pseudomonas aeruginosa; test: Antimicrobial activity against Pseudomonas aeruginosa ATCC 27853 in neutropenic Swiss mouse thigh infection model assessed as bacterial load in mouse thigh after 2 hrs; type: functional, organism-based; conditions: Thigh muscle
Procedure, shortened: (§4)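 Thigh model: female Swiss mice (22–26 g) made neutropenic with cyclophosphamide i.p. (150 mg/kg day −4, 100 mg/kg day −1). Under isoflurane, ~10^7 CFU/ml early-log suspension injected i.m. (50 µl per posterior thigh). Untreated controls killed 2 h post-inoculation; thighs homogenized in saline, filtered, serially diluted, plated on nutrient agar, counted after 24 h at 37°C; log10 CFU/thigh.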

[32] = test system: Pseudomonas aeruginosa; test: Antimicrobial activity against Pseudomonas aeruginosa PAO1 in neutropenic Swiss mouse thigh infection model assessed as bacterial load in mouse thigh after 2 hrs; type: functional, organism-based; conditions: Thigh muscle; procedure, shortened: as §4
[33] = test system: Pseudomonas aeruginosa; test: Antimicrobial activity against Pseudomonas aeruginosa isolate 19056 in neutropenic Swiss mouse thigh infection model assessed as bacterial load in mouse thigh after 2 hrs; type: functional, organism-based; conditions: Thigh muscle; procedure, shortened: as §4
[34] = test system: Pseudomonas aeruginosa; test: Antimicrobial activity against Pseudomonas aeruginosa ATCC 27853 in neutropenic Swiss mouse thigh infection model assessed as bacterial load in mouse thigh at 40 mg/kg, sc after 24 hrs; type: functional, organism-based; parameters: dose 40 mg/kg; procedure, shortened: as §1
[35] = test system: Pseudomonas aeruginosa; test: Antimicrobial activity against Pseudomonas aeruginosa PAO1 in neutropenic Swiss mouse thigh infection model assessed as bacterial load in mouse thigh at 40 mg/kg, sc after 24 hrs; type: functional, organism-based; parameters: dose 40 mg/kg; procedure, shortened: as §1
[36] = test system: Pseudomonas aeruginosa; test: Antimicrobial activity against Pseudomonas aeruginosa isolate 19056 in neutropenic Swiss mouse thigh infection model assessed as bacterial load in mouse thigh at 40 mg/kg, sc after 24 hrs; type: functional, organism-based; parameters: dose 40 mg/kg; procedure, shortened: as §1
[37] = test system: Pseudomonas aeruginosa; test: Antimicrobial activity against Pseudomonas aeruginosa ATCC 27853 in neutropenic Swiss mouse lung infection model assessed as bacterial load in mouse thigh after 2 hrs; type: functional, organism-based; conditions: Thigh muscle
[38] = test system: Pseudomonas aeruginosa; test: Antimicrobial activity against Pseudomonas aeruginosa PAO1 in neutropenic Swiss mouse lung infection model assessed as bacterial load in mouse thigh after 2 hrs; type: functional, organism-based; conditions: Thigh muscle
[39] = test system: Pseudomonas aeruginosa; test: Antimicrobial activity against Pseudomonas aeruginosa isolate 19056 in neutropenic Swiss mouse lung infection model assessed as bacterial load in mouse thigh after 2 hrs; type: functional, organism-based
Procedure, shortened: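 Lung model: neutropenic Swiss mice under isoflurane given 50 µl of ~10^8 CFU/ml early-log suspension intranasally in ~10 µl portions, then held head-up 1 min. Untreated controls killed 2 h post-inoculation; lungs homogenized in 2 ml saline, viable counts by dilution plating on nutrient agar; lower limit 220 CFU/lung.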

[40] = test system: Pseudomonas aeruginosa; test: Antimicrobial activity against Pseudomonas aeruginosa ATCC 27853 in neutropenic Swiss mouse lung infection model assessed as bacterial load in mouse thigh at 40 mg/kg, sc after 24 hrs; type: functional, organism-based; parameters: dose 40 mg/kg; procedure, shortened: as §2
[41] = test system: Pseudomonas aeruginosa; test: Antimicrobial activity against Pseudomonas aeruginosa PAO1 in neutropenic Swiss mouse lung infection model assessed as bacterial load in mouse thigh at 40 mg/kg, sc after 24 hrs; type: functional, organism-based; parameters: dose 40 mg/kg; procedure, shortened: as §2
[42] = test system: Pseudomonas aeruginosa; test: Antimicrobial activity against Pseudomonas aeruginosa ATCC 27853 by broth microdilution method; type: functional, organism-based
Procedure, shortened: (§5)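 Colistin (sulfate) MIC by broth microdilution; strains stored in tryptone soy broth with 20% glycerol at −80°C and subcultured overnight on horse blood agar at 37°C before use.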

[43] = test system: Pseudomonas aeruginosa; test: Antimicrobial activity against Pseudomonas aeruginosa PAO1 by broth microdilution method; type: functional, organism-based; procedure, shortened: as §5
[44] = test system: Pseudomonas aeruginosa; test: Antimicrobial activity against Pseudomonas aeruginosa isolate 19056 by broth microdilution method; type: functional, organism-based; procedure, shortened: as §5

fAUC/MIC [7]: 17.3
fAUC/MIC [11]: 14.4
fAUC/MIC [15]: 8.34
fAUC/MIC [19]: 6.43
fAUC/MIC [23]: 5.42
fAUC/MIC [27]: 4.07
MIC [42]: 1 µg/mL
MIC [43]: 1 µg/mL
MIC [44]: 0.5 µg/mL
Sequence: COLISTIMETHATE SODIUM
Emax (log10 CFU/organ) [1]: 6.29
Emax (log10 CFU/organ) [2]: 5.97
Emax (log10 CFU/organ) [3]: 6.23
Emax (log10 CFU/organ) [4]: 7.58
Emax (log10 CFU/organ) [5]: 7.36
Emax (log10 CFU/organ) [6]: 6.86
fAUC/MIC [8]: 22.7
fAUC/MIC [9]: 31.2
fAUC/MIC [10]: 55.1
fAUC/MIC [12]: 22.8
fAUC/MIC [13]: 36.1
fAUC/MIC [14]: 66.7
fAUC/MIC [16]: 15.6
fAUC/MIC [17]: 27.6
fAUC/MIC [18]: 53.3
fAUC/MIC [20]: 15.6
fAUC/MIC [21]: 37.9
fAUC/MIC [22]: 105
fAUC/MIC [24]: 16.7
fAUC/MIC [25]: 45.9
fAUC/MIC [26]: 135
fAUC/MIC [28]: 12.2
fAUC/MIC [29]: 36.9
fAUC/MIC [30]: 141
log10cfu [31]: 6.14
log10cfu [32]: 6.35
log10cfu [33]: 6.26
log10cfu [34]: 3.17
log10cfu [35]: 4.01
log10cfu [36]: 3.69
log10cfu [37]: 6.64
log10cfu [38]: 6.92
log10cfu [39]: 6.43
log10cfu [40]: 3.58
log10cfu [41]: 3.09

Reference: ChEMBL document CHEMBL1240382, “Elucidation of the pharmacokinetic/pharmacodynamic determinant of colistin activity against Pseudomonas aeruginosa in murine thigh and lung infection models” (Antimicrob Agents Chemother, 2010)
